MEKK2wt PB1 HTS: modulators of MEK5 binding to wildtype MEKK2, primary screen, biochemical, multiplex bead flow cytometry, Alexa488-MEK5; Alexa488-MEK5 binding to MEKK2 WT; actives lie on both sides; binding response (% of control), % at 10 µM; 1.1% of 290,000 active; in the data active = binding response below about 67% or above about 130%
VIM-2 inh: VIM-2 metallo-beta-lactamase inhibitors, primary screen, biochemical, epi-absorbance readout, Pseudomonas aeruginosa enzyme. purified VIM-2, nitrocefin hydrolysis, epi-absorbance fluorescence. inhibition, % at 5.6 µM. 0.89% of 290,000 active. AID 1527, 2009;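 active = inhibition above the mean of all tested compounds plus 3 SD, cutoff set per screening run, cut at about 7.5% in these data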;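 also: red hydrolysis product quenches plate fluorescence so inhibitors raise well fluorescence; 0% = enzyme with DMSO and 100% = DMSO without enzyme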
IMP-1 inhibitor: IMP-1 metallo-beta-lactamase inhibitors, primary screen, biochemical, epi-absorbance readout, Pseudomonas aeruginosa enzyme; purified IMP-1, nitrocefin hydrolysis, epi-absorbance fluorescence; inhibition, % at 5.6 µM; 0.45% of 290,000 active; AID 1556, 2009;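 active = inhibition above the mean plus 3 SD of all compounds in the same screening run, cut at about 4.5% in these data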;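 also: 0% = IMP-1 with DMSO and 100% = DMSO wells lacking enzyme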
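Assay system: purified IMP-1; Quantity: IMP-1 0.2 nM before substrate addition; Medium: HEPES buffer pH 7.1 with ZnSO4 and Brij 35; Incubation: 15 min enzyme–compound preincubation, then 25 min nitrocefin reaction, 25 °C; Signal: fluorescence quenching readout, ex 480/em 530 nm; Controls: DMSO with and without IMP-1; Repeats: singlicate testing.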
MEKK2 mut-MEK5: MEK5 binding signal on mutant MEKK2 PB1, primary screen, biochemical, multiplex bead flow cytometry, Alexa488-MEK5 | Alexa488-MEK5 binding to MEKK2 mutant | percent response, % at 10 µM | 0.35% of 290,000 active | AID 1530, 2009; in the data active = percent response above about 24%, passing the limit was not always enough
MEKK3 PB1 HTS: modulators of MEKK3-MEK5 PB1 binding, primary screen, biochemical, wildtype MEKK3, multiplex bead flow cytometry, Alexa488-MEK5; binding response (% of control), % at 10 µM; 1.4% of 290,000 active; bead-based flow cytometry, Alexa488-MEK5 binding to MEKK3; actives lie on both sides; 0 = blocked by unlabeled MEK5, 100 = vehicle; AID 1529, 2009; Mitogen-activated protein kinase kinase kinase 3 (Homo sapiens), Q99759;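 active = binding response more than 3 SD above or below the average of its plate-row segment, actives on both sides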;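 also: Alexa488 bead fluorescence after subtracting the streptavidin-only scavenger bead signal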
Target sequence (Q99759 whole entry, looked up): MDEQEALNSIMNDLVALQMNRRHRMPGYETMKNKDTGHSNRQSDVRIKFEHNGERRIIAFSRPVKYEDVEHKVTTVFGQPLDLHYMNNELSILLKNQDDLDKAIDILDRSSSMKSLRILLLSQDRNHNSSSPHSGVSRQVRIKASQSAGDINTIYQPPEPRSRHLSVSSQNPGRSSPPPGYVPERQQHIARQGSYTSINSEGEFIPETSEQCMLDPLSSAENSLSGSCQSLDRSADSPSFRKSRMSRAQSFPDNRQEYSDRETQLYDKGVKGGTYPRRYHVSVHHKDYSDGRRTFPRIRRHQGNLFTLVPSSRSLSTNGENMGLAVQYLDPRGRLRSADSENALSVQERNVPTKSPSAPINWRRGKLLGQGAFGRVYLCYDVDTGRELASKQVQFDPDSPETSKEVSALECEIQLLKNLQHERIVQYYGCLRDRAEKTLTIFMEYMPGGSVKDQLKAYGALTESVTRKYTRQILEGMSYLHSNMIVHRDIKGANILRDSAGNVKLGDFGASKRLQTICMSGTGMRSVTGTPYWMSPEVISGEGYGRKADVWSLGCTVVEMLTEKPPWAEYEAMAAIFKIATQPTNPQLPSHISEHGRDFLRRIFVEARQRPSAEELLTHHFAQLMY
MEKK2wt confirm: modulators of MEK5 binding to wildtype MEKK2, confirmation, biochemical, single concentration, multiplex bead flow cytometry | Alexa488-MEK5 binding to MEKK2 WT; actives lie on both sides | 2.4% of 5,900 active | binding response (% of control), % at 10 µM | AID 1892, 2009 | shares compounds with MEKK3 PB1 HTS; in the data active = binding response below about 16% or above about 210%; inactive = in between
MEKK2mut confirm: mutant MEKK2 PB1-MEK5 binding signal retest – biochemical, single concentration, multiplex bead flow cytometry, confirmation; shares compounds with MEKK3 PB1 HTS; Alexa488-MEK5 binding to MEKK2 mutant; percent response, % at 10 µM; 2% of 5,900 active; AID 1893, 2009; in the data active = percent response mostly above about 71%, no sharp cut-off; inactive = mostly below about 38%;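 also: higher means compound restores mutant binding toward wildtype level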
MEKK3 confirm: MEKK3 wild-type PB1 binding to MEK5, inhibitors, confirmation, biochemical, bead multiplex flow cytometry, single concentration, wildtype | shares compounds with MEKK3 PB1 HTS | Alexa488-MEK5 binding to MEKK3; hits give low values | binding response (% of control), % at 10 µM | 1.8% of 5,900 active | AID 1894, 2009;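 active = binding response below 72% of control, or above a set upper limit, though filed actives all read lower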;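 also: 100% = DMSO only wells and 0% = binding blocked by excess unlabeled MEK5; lower values mean stronger disruption of MEK5 binding to MEKK3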
* marks the source's active call; other numbers are inactive results; / = no result shown; [ ] = dose if it differs, or a comment. This is a sample that favours compounds with a hit; in the whole collection about 3.4% have one here.

SMILES | MEKK2wt PB1 HTS | VIM-2 inh | IMP-1 inhibitor | MEKK2 mut-MEK5 | MEKK3 PB1 HTS | MEKK2wt confirm | MEKK2mut confirm | MEKK3 confirm
Cc1ccc(C)c(CN2C(=O)C3CCCN3c3ccc(C#N)cc32)c1 (configuration not stated) | 92.0 | 0.2 | -3.1 | 0.0 | 99.0 | / | / | /
CCC(C)NS(=O)(=O)c1ccc(S(=O)(=O)N(CCc2ccc(OC)c(OC)c2)Cc2cccs2)cc1 (configuration not stated) | 107.0 | -3.9 | -3.3 | -1.0 | 147.0* | 99.0 | -2.0 | 102.0
CCOC(=O)N1CCC(NC(=O)c2cc3c(=O)n(C)c4ccccc4c3n2C)CC1 | 104.0 | 5.2 | -3.2 | 3.0 | 107.0 | / | / | /
O=C(Cn1c(O)c(/C=C2\C=Nc3ccccc32)sc1=O)Nc1ccc2c(c1)OCO2 | 80.0 | 1.2 | -2.5 | -4.0 | 79.0*[inhibitor] | 104.0 | 12.0 | 102.0
COc1ccc(-c2nnc3sc(-c4ccco4)nn23)cc1OC | 100.0 | 2.5 | -5.4 | -2.0 | 100.0 | / | / | /
COc1ccc2c(c1)CCc1cn3nc(C)cc3nc1-2 | 104.0 | -1.5 | -3.0 | -90.0 | 8.0*[inhibitor] | 96.0 | -1.0 | 100.0
COc1ccc(-c2[nH]ncc2CNC(C)CCn2cccn2)cc1F (configuration not stated) | 101.0 | 0.2 | -1.9 | -9.0 | 101.0 | / | / | /
COc1ccc(-c2cc(C(F)(F)F)nc(N3CCOCC3)n2)cc1OC | 67.0 | -1.8 | -2.0 | -16.0 | 68.0 | / | / | /
CO/N=C/NC(=O)c1c(OC)ccnc1Oc1ccccc1 | 101.0 | -2.8 | -1.7 | 3.0 | 100.0 | / | / | /
CCSc1nnc(-c2sc3nnc(-c4ccccc4)c(-c4ccccc4)c3c2N)o1 | 70.0*[inhibitor] | -1.8 | -2.3 | -14.0 | 96.0 | 76.0 | -18.0 | 96.0
CC1Cc2ccccc2N1C1=NS(=O)(=O)c2ccccc21 (configuration not stated) | 97.0 | -1.8 | -3.6 | -3.0 | 100.0 | / | / | /
COC(=O)NNC(=O)c1ccccc1OC | 100.0 | -2.9 | -1.6 | 2.0 | 101.0 | / | / | /
CCCCNC(=S)Nc1ccc(C(F)(F)F)cc1 | 90.0 | -3.1 | -4.8 | -3.0 | 75.0*[inhibitor] | 101.0 | 1.0 | 100.0
O=C(O)CCn1c(CO)nc2ccccc21 | 107.0 | -6.8 | -4.2 | -1.0 | 129.0* | 106.0 | 5.0 | 105.0
Cc1ccccc1-n1c(SCC(=O)N/N=C/C=C/c2ccccc2[N+](=O)[O-])nc2ccccc2c1=O | 102.0 | -3.2 | -2.5 | 0.0 | 134.0* | 97.0 | -7.0 | 104.0
CC1=CC(C)(C)n2c(O)c(N=N)c3cc(C)cc1c32 | 105.0 | -0.6 | -3.1 | 1.0 | 141.0* | 103.0 | 3.0 | 103.0
CCOP(C)(=O)C1(C(=O)OCc2ccccc2)CC1 (configuration not stated) | 96.0 | -3.8 | -2.8 | -1.0 | 95.0 | / | / | /
CSc1nnc(C)c(=O)n1COC(=O)COc1ccc2ccccc2c1 | 103.0 | 0.0 | -4.2 | 11.0 | 103.0 | / | / | /
CC(=O)Nc1ccc(-c2sc(Nc3cccc4ccccc34)n[n+]2-c2ccccc2)cc1 | 159.0* | -0.6 | -1.6 | 10.0 | 104.0 | 136.0 | 15.0 | 107.0
N#C/C(=C\C1=C(N2CCOCC2)C(=C/c2cccc([N+](=O)[O-])c2)/CC1)C(=O)Nc1ccccc1F | / | -1.0 | -0.5 | -7.0 | 9.0*[inhibitor] | 92.0 | -7.0 | 98.0
COC(=O)c1cc2c(C)c(C)c3ccccn3c-2c1C(=O)OC | 100.0 | 0.8 | -4.6 | 1.0 | 100.0 | / | / | /
COC(=O)c1[nH]c2cccc(OC)c2c1NC(=O)CCN1CCC(C(N)=O)CC1 | 98.0 | -4.2 | 0.2 | 3.0 | 101.0 | / | / | /
Cc1cc(C(=O)Nc2ccc(N3CCCC3)c(Cl)c2)ccc1[N+](=O)[O-] | 130.0 | -3.8 | -3.5 | 2.0 | 135.0* | 110.0 | -2.0 | 103.0
